Experimental data: ChEMBL document CHEMBL4334439, “Discovery, Optimization, and Target Identification of Novel Potent Broad-Spectrum Antiviral Inhibitors” (J Med Chem, 2019)
Calls of active or inactive are those of the source. The rule behind the calls is not given here.

How the values were obtained:
[1] = target: Heat shock protein HSP90 (Homo sapiens) (UniProt P07900+P08238); test: Binding affinity to HSP90 (unknown origin); assay type: protein assay
[2] = test system: Respiratory syncytial virus; test: Antiviral activity against RSV infected in African green monkey Vero cells assessed as inhibition of viral replication measured after 5 to 7 days by plaque formation assay; assay type: functional, organism-based; conditions: human respiratory syncytial virus
Method in brief: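 Vero cells at 2×10^4/well were cultured 18 h, then infected with RSV at 2000 TCID50/ml. Compound (0.01–20 µM) was added immediately. Viral amount was measured by plaque formation assay.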

[3] = Selectivity index, ratio of CC50 for human Huh7.5.1 cells to EC50 for ZIKV infected in human Huh7.5.1 cells; assay type: toxicity, cell-based; conditions: read-out: Ratio CC50/EC50
Method in brief: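 SI from two assays. Antiviral: Huh7.5.1 cells infected with DENV II or ZIKV at MOI 0.1; viral RNA measured by qRT-PCR after 3 days; EC50 taken at 50% RNA reduction. Cytotoxicity: cells seeded at 1×10^4/well, given serially diluted compound for 48 h, then WST-1 absorbance (OD450/OD630) read for CC50.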

Enterovirus A71 = test: Antiviral activity against EV71 infected in human RD cells measured at 24 hrs post-infection by luciferase reporter gene assay; assay type: functional, organism-based; conditions: Enterovirus A
Method in brief: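 RD cells at 1×10^4/well, cultured overnight, were infected with EV71(FY)-Luc at MOI 1 and treated with compound immediately afterwards. Luminescence read-out; EC50 is 50% signal reduction.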

Hepatitis C virus [4] = test: Antiviral activity against EGFP-fused HCV JFH-1 harboring K78E/E2-G451R/NS3-M260K/NS5A-T462I mutation infected in human Huh7.5.1 cells assessed as reduction in viral RNA level after 2 days in presence of ribavirin by qRT-PCR analysis; assay type: functional, organism-based; conditions: Hepacivirus hominis
Method in brief: (§1)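 Huh7.5.1 cells at 1×10^4/well, grown overnight at 37 °C. HCVcc was mixed with serially diluted compound (top 30 or 6 μM), given alone or with the named drug, and added to the cells. Viral RNA was read by qRT-PCR after 2 days. EC50 is the concentration giving 50% RNA reduction.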

Zika virus = test: Antiviral activity against ZIKV infected in human Huh7.5.1 cells assessed as inhibition of viral replication measured after 3 days qRT-PCR analysis; assay type: functional, organism-based; conditions: Huh-7.5.1, 72 h
Method in brief: (§2)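 Huh7.5.1 cells were infected with DENV II or ZIKV at MOI 0.1 and treated with compound. Viral RNA was quantified by qRT-PCR after 3 days. EC50 is 50% reduction of RNA level.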

Hepatitis C virus [5] = test: Antiviral activity against HCV JFH-1 harboring K78E/E2-G451R/NS3-M260K/NS5A-T462I mutant infected in human Huh7.5.1 cells after 2 days by renilla luciferase reporter gene assay; assay type: functional, organism-based, Hepacivirus hominis; conditions: JFH-1, Huh-7.5.1, 48 h
Method in brief: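 Renilla luciferase reporter HCVcc (hRluc inserted in NS5A, aa 399/400) came from electroporated Huh7.5.1 supernatant. Virus plus serially diluted compound (top 30 or 6 μM) was added to Huh7.5.1 cells (1×10^4/well) and luminescence read. EC50 is 50% luminescence reduction.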

Hepatitis C virus [6] = test: Antiviral activity against HCV JFH-1 pseudotyped viral particle infected in HEK293T cells cotransfected with pCDN3.1-JFH1-cE1E2 plasmid encoding envelope with full length JFH1 and pNL4-3R-E-luciferase construct by luciferase reporter gene assay; assay type: functional, organism-based, Hepacivirus hominis; conditions: JFH-1, HEK-293T
Method in brief: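 HCVpp came from HEK293T co-transfected with the JFH1 E1E2 plasmid and pNL4-3R-E-luciferase. Supernatant was harvested at 48 h, filtered and luciferase-standardised for input. Virus was mixed with serially diluted compound (top 30 or 6 μM) and added to cells. Luminescence was read; EC50 is 50% signal reduction.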

[7] = Cytotoxicity against MDCK cells infected with Gaussia tagged Influenza A virus (A/Puerto Rico/8/34(H1N1)) measured after 48 hrs by WST1 assay; assay type: cell-based, Canis lupus familiaris; conditions: dog
Method in brief: (§3)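 Cells at 1×10^4/well, cultured overnight at 37 °C, were incubated 48 h with serially diluted compound. Viability was read by WST-1 absorbance (OD450/OD630).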

Dengue virus = test: Antiviral activity against DENV infected in human Huh7.5.1 cells assessed as inhibition of viral replication measured after 3 days by qRT-PCR analysis; assay type: functional, organism-based; conditions: Huh-7.5.1, 72 h; method in brief: as §2
[8] = Cytotoxicity against human Caco2 cells infected with MERS-CoV measured after 48 hrs by WST1 assay; assay type: cell-based, Caco-2; method in brief: as §3
[9] = test system: Middle East respiratory syndrome-related coronavirus; test: Antiviral activity against MERS-CoV infected in human Caco2 cells assessed as inhibition of viral replication measured at 18 hrs post-infection by plaque formation assay; assay type: functional, organism-based; conditions: Caco-2, 18 h
Hepatitis C virus [10] = test: Ratio of EC50 for antiviral activity against HCV infected in human Huh7.5.1 cells assessed as decrease in viral infection in presence of uridine to EC50 for antiviral activity against HCV infected in human Huh7.5.1 cells assessed as decrease in viral infection in absence of uridine; assay type: functional, Hepacivirus hominis
Method in brief: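 HCV antiviral EC50 in Huh7.5.1 cells was measured with 0.5 mM uridine supplemented, and compared with the EC50 obtained without uridine.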

Homo sapiens = species on record: Homo sapiens; test: Potency index, ratio of teriflunomide IC50 to test compound IC50 for C-terminal 6-His tagged recombinant human DHODH N-terminal domain delta29 mutant expressed in Escherichia coli BL21(DE3)
Method in brief: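 DCIP assay: His6-Δ29 human DHODH at 10 nM final in 50 mM HEPES pH 7.7, 150 mM KCl, 0.1% Triton X-100, with 100 μM UQ0 and 120 μM DCIP, preincubated 5 min at RT. Reaction started with 500 μM dihydroorotate; A600 read every 30 s for 6 min.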

[11] = Cytotoxicity against HEK293T cells infected with HIV pseudotyped virions assessed as decrease in cell viability after 48 hrs by WST1 assay; assay type: cell-based, HEK-293T; conditions: human
Method in brief: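 Cells seeded at 1 × 10^4 per well and cultured overnight at 37 °C, then incubated 48 h with serially diluted compounds. Viability read with WST-1 reagent as absorbance at OD450/OD630.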

Hepatitis C virus [12] = test: Antiviral activity against EGFP-fused HCV JFH-1 harboring K78E/E2-G451R/NS3-M260K/NS5A-T462I mutation infected in human Huh7.5.1 cells assessed as reduction in viral RNA level after 2 days in presence of boceprevir by qRT-PCR analysis; assay type: functional, organism-based; conditions: Hepacivirus hominis; method in brief: as §1
[13] = Inhibition of C-terminal 6-His tagged recombinant human DHODH N-terminal domain delta29 mutant expressed in Escherichia coli BL21(DE3) using dihydroorotate as substrate measured every 30 secs for 6 mins by DCIP dye based assay
Method in brief: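 Enzyme purified by HisTrap then size exclusion. Reaction started with 500 μM dihydroorotate. DCIP decrease read at 600 nm. Inhibition = (1 − Vi/V0) × 100. IC50 from 8–9 concentrations in triplicate by sigmoidal fit.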

[14] = Cytotoxicity against African green monkey Vero cells infected with CHIKV assessed as decrease in cell viability after 48 hrs by WST1 assay; assay type: cell-based; conditions: chlorocebus sabaeus; method in brief: as §3

For `CCN(CC)c1ccc(Oc2ccc(-c3[nH]c4cccc(F)c4c(=O)c3C)cc2F)cc1`, the Activity [1] was “inactive”, the EC50 [2] was 60 nM and the selectivity ratio [3] was over 125. For the same compound, the EC50 (Enterovirus A71) was 4 nM, the Activity (Hepatitis C virus [4]) was “Dose-dependent effect” and the EC50 (Zika virus) was 20 nM. The EC50 (Hepatitis C virus [5]) was 4 to 7 nM, the EC50 (Hepatitis C virus [6]) was over 50000 nM and the CC50 at 48 h [7] was over 2500 nM. For the same compound, the EC50 (Dengue virus) was 7 nM, the CC50 at 48 h [8] was over 2500 nM and the EC50 [9] was 333 nM. The “Ratio EC50” value (Hepatitis C virus [10]) was 200, the Ratio IC50 (Homo sapiens) was 4 and the CC50 at 48 h [11] was over 1250 nM. For the same compound, the Activity (Hepatitis C virus [12]) was “Dose-dependent effect”, the IC50 [13] was 60 nM and the CC50 at 48 h [14] was over 2500 nM.
